In ChEMBL document CHEMBL1781906, “New quinolin-4-yl-1,2,3-triazoles carrying amides, sulphonamides and amidopiperazines as potential antitubercular agents” (2011):
Values after ≈ are worked out from the molar mass of the structure shown.

Columns and labels:
Type in all cases: functional
[1] = system: Mycolicibacterium fortuitum; test: Antimycobacterial activity against Mycobacterium fortuitum ATCC 19542 after 7 days by resazurin method; details: ATCC 19542, 168 h
Procedure, shortened: (§1)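 MIC was determined by resazurin microplate assay. Resazurin turns from blue to pink when reduced by viable cells, and wells with no colour change were scored as inhibited. Isoniazid and rifampicin were reference drugs.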

Streptococcus pyogenes = test: Antibacterial activity against Streptococcus pyogenes after 18 to 24 hrs by serial plate dilution method
Staphylococcus aureus = test: Antibacterial activity against Staphylococcus aureus ATCC 25923 after 18 to 24 hrs by serial plate dilution method
[2] = system: Mycolicibacterium smegmatis; test: Antimycobacterial activity against Mycobacterium smegmatis ATCC 19420 after 7 days by resazurin method; details: ATCC 19420, 168 h; procedure, shortened: as §1
[3] = system: Mycobacterium tuberculosis; test: Antimycobacterial activity against Mycobacterium tuberculosis H37Rv ATCC 27294 after 7 days by resazurin method; details: H37Rv ATCC 27294, 168 h
Procedure, shortened: (§2)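 H37Rv was grown in Middlebrook 7H9 broth with 10% OADC, diluted to McFarland 2 in the same medium, and added to fresh medium in 96-well plates with compound. Compounds were tested at 1, 10 and 100. The dye turned pink in controls after […] at 37 °C.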

Klebsiella pneumoniae = test: Antibacterial activity against Klebsiella pneumoniae after 18 to 24 hrs by […]
Pseudomonas aeruginosa = test: Antibacterial activity against Pseudomonas aeruginosa ATCC 27853 after 18 to 24 hrs by […]
Escherichia coli = test: Antibacterial activity against Escherichia coli ATCC 25922 after 18 to 24 hrs by […]
[4] = system: Mycobacterium tuberculosis; test: Antimycobacterial activity against Mycobacterium tuberculosis H37Rv ATCC 27294 assessed as inhibition of bacterial growth at 1 to 100 ug/ml after 7 days by resazurin method; procedure, shortened: as §2

Structure (SMILES) | MIC [1] | MIC (Streptococcus pyogenes) | MIC (Staphylococcus aureus) | MIC [2] | MIC [3] | MIC (Klebsiella pneumoniae) | MIC (Pseudomonas aeruginosa) | MIC (Escherichia coli) | inhibition (INH) [4]
COc1ccc2nc(C)cc(-n3cc(CNS(=O)(=O)c4ccc(Cl)c(Cl)c4)nn3)c2c1 | 100 µg/mL (≈ 209 µM) | 3.12 µg/mL (≈ 6.52 µM) | 1.6 µg/mL (≈ 3.34 µM) | 100 µg/mL (≈ 209 µM) | 100 µg/mL (≈ 209 µM) | 3.12 µg/mL (≈ 6.52 µM) | 12.5 µg/mL (≈ 26.1 µM) | 12.5 µg/mL (≈ 26.1 µM) | 
COc1ccc2nc(C)cc(-n3cc(CNC(=O)c4ccc(C(F)(F)F)cc4)nn3)c2c1 | 5 µg/mL (≈ 11.3 µM) | 0.2 µg/mL (≈ 0.453 µM) | 0.4 µg/mL (≈ 0.906 µM) | 10 µg/mL (≈ 22.7 µM) | 0.625 µg/mL (≈ 1.42 µM) | 0.2 µg/mL (≈ 0.453 µM) | 0.4 µg/mL (≈ 0.906 µM) | 0.4 µg/mL (≈ 0.906 µM) | 95%
COc1ccc2nc(C)cc(-n3cc(CNC(=O)c4ccc(F)cc4)nn3)c2c1 | 100 µg/mL (≈ 255 µM) | 0.2 µg/mL (≈ 0.511 µM) | 0.8 µg/mL (≈ 2.04 µM) | 10 µg/mL (≈ 25.5 µM) | 0.625 µg/mL (≈ 1.6 µM) | 0.2 µg/mL (≈ 0.511 µM) | 0.2 µg/mL (≈ 0.511 µM) | 0.2 µg/mL (≈ 0.511 µM) | 90%
COc1ccc2nc(C)cc(-n3cc(CN4CCN(C(=O)C5CC5)CC4)nn3)c2c1 | 100 µg/mL (≈ 246 µM) | 0.4 µg/mL (≈ 0.984 µM) | 0.8 µg/mL (≈ 1.97 µM) | 100 µg/mL (≈ 246 µM) | 5 µg/mL (≈ 12.3 µM) | 0.2 µg/mL (≈ 0.492 µM) | 0.4 µg/mL (≈ 0.984 µM) | 0.4 µg/mL (≈ 0.984 µM) | 90%
COc1ccc2nc(C)cc(-n3cc(CN4CCN(C(=O)c5ccc(C)cc5)CC4)nn3)c2c1 | 100 µg/mL (≈ 219 µM) | 6.25 µg/mL (≈ 13.7 µM) | 6.25 µg/mL (≈ 13.7 µM) | 100 µg/mL (≈ 219 µM) | 100 µg/mL (≈ 219 µM) | 12.5 µg/mL (≈ 27.4 µM) | 12.5 µg/mL (≈ 27.4 µM) | 6.25 µg/mL (≈ 13.7 µM) | 
COc1ccc2nc(C)cc(-n3cc(CNC(=O)C4CCC4)nn3)c2c1 | 100 µg/mL (≈ 285 µM) | 0.8 µg/mL (≈ 2.28 µM) | 1.6 µg/mL (≈ 4.55 µM) | 100 µg/mL (≈ 285 µM) | 10 µg/mL (≈ 28.5 µM) | 1.6 µg/mL (≈ 4.55 µM) | 0.8 µg/mL (≈ 2.28 µM) | 1.6 µg/mL (≈ 4.55 µM) | 85%
COc1ccc2nc(C)cc(-n3cc(CN4CCN(C(=O)c5ccc(Cl)c(Cl)c5)CC4)nn3)c2c1 | 100 µg/mL (≈ 196 µM) | 0.8 µg/mL (≈ 1.56 µM) | 6.25 µg/mL (≈ 12.2 µM) | 100 µg/mL (≈ 196 µM) | 5 µg/mL (≈ 9.78 µM) | 0.8 µg/mL (≈ 1.56 µM) | 0.8 µg/mL (≈ 1.56 µM) | 3.12 µg/mL (≈ 6.1 µM) | 85%
CCc1ccc(S(=O)(=O)NCc2cn(-c3cc(C)nc4ccc(OC)cc34)nn2)cc1 | 100 µg/mL (≈ 229 µM) | 6.25 µg/mL (≈ 14.3 µM) | 6.25 µg/mL (≈ 14.3 µM) | 100 µg/mL (≈ 229 µM) | 100 µg/mL (≈ 229 µM) | 6.25 µg/mL (≈ 14.3 µM) | 12.5 µg/mL (≈ 28.6 µM) | 6.25 µg/mL (≈ 14.3 µM) | 
CCc1ccc(C(=O)N2CCN(Cc3cn(-c4cc(C)nc5ccc(OC)cc45)nn3)CC2)cc1 | 100 µg/mL (≈ 213 µM) | 6.25 µg/mL (≈ 13.3 µM) | 6.25 µg/mL (≈ 13.3 µM) | 100 µg/mL (≈ 213 µM) | 100 µg/mL (≈ 213 µM) | 3.12 µg/mL (≈ 6.63 µM) | 6.25 µg/mL (≈ 13.3 µM) | 3.12 µg/mL (≈ 6.63 µM) | 
COc1ccc2nc(C)cc(-n3cc(CNC(=O)c4ccc(C)cc4)nn3)c2c1 | 100 µg/mL (≈ 258 µM) | 0.8 µg/mL (≈ 2.06 µM) | 1.6 µg/mL (≈ 4.13 µM) | 100 µg/mL (≈ 258 µM) | 100 µg/mL (≈ 258 µM) | 3.12 µg/mL (≈ 8.05 µM) | 6.25 µg/mL (≈ 16.1 µM) | 3.12 µg/mL (≈ 8.05 µM) | 
NNC(=O)c1ccncc1 [ISONIAZID] | 12.5 µg/mL (≈ 91.1 µM) |  |  | 50 µg/mL (≈ 365 µM) | 0.7 µg/mL (≈ 5.1 µM) |  |  |  | 95%
COc1ccc2nc(C)cc(-n3cc(CNS(=O)(=O)c4ccc(C)cc4)nn3)c2c1 | 100 µg/mL (≈ 236 µM) | 6.25 µg/mL (≈ 14.8 µM) | 3.12 µg/mL (≈ 7.37 µM) | 100 µg/mL (≈ 236 µM) | 10 µg/mL (≈ 23.6 µM) | 6.25 µg/mL (≈ 14.8 µM) | 6.25 µg/mL (≈ 14.8 µM) | 6.25 µg/mL (≈ 14.8 µM) | 85%
COc1ccc2nc(C)cc(-n3cc(CN4CCN(C(=O)c5ccccc5F)CC4)nn3)c2c1 | 100 µg/mL (≈ 217 µM) | 0.4 µg/mL (≈ 0.869 µM) | 0.8 µg/mL (≈ 1.74 µM) | 5 µg/mL (≈ 10.9 µM) | 1 µg/mL (≈ 2.17 µM) | 1.6 µg/mL (≈ 3.47 µM) | 3.12 µg/mL (≈ 6.78 µM) | 1.6 µg/mL (≈ 3.47 µM) | 90%
COc1ccc(C(=O)NCc2cn(-c3cc(C)nc4ccc(OC)cc34)nn2)cc1 | 10 µg/mL (≈ 24.8 µM) | 0.4 µg/mL (≈ 0.991 µM) | 0.8 µg/mL (≈ 1.98 µM) | 5 µg/mL (≈ 12.4 µM) | 0.625 µg/mL (≈ 1.55 µM) | 0.1 µg/mL (≈ 0.248 µM) | 0.4 µg/mL (≈ 0.991 µM) | 0.1 µg/mL (≈ 0.248 µM) | 95%
COc1ccc2nc(C)cc(-n3cc(CNC(C)=O)nn3)c2c1 | 10 µg/mL (≈ 32.1 µM) | 0.2 µg/mL (≈ 0.642 µM) | 0.4 µg/mL (≈ 1.28 µM) | 10 µg/mL (≈ 32.1 µM) | 0.625 µg/mL (≈ 2.01 µM) | 0.1 µg/mL (≈ 0.321 µM) | 0.2 µg/mL (≈ 0.642 µM) | 0.1 µg/mL (≈ 0.321 µM) | 95%
CCc1ccc(C(=O)NCc2cn(-c3cc(C)nc4ccc(OC)cc34)nn2)cc1 | 100 µg/mL (≈ 249 µM) | 3.12 µg/mL (≈ 7.77 µM) | 3.12 µg/mL (≈ 7.77 µM) | 100 µg/mL (≈ 249 µM) | 100 µg/mL (≈ 249 µM) | 3.12 µg/mL (≈ 7.77 µM) | 6.25 µg/mL (≈ 15.6 µM) | 3.12 µg/mL (≈ 7.77 µM) | 80%
